Measurements reported in ChEMBL document CHEMBL1133654, “Studies directed at the use of a parallel synthesis matrix to increase throughput in an in vivo assay” (2000).

Assay: Mean plasma clotting time (APTT) was measured following a single colonic dose with heparin in rats
Assay type: functional, Rattus norvegicus
In short: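 Male Sprague-Dawley rats (300-350 g, fasted 12 h, groups of 5) were anesthetized with ketamine 44 mg/kg im and given one colonic dose (1 mL/kg) by catheter through the anus. Dosing was delivery agent 50 mg/kg plus heparin 25 mg/kg for single agents, or 50 mg/kg for mixtures, as a sonicated solution of apparent pH about 7. Citrated cardiac blood was taken at 0-1.5 h, and mean peak plasma APTT was reported.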

| SMILES | APTT [s] |
| --- | --- |
| O=C(O)CCCCCCCCCNC(=O)c1ccccc1F | 27 |
| O=C(O)CCCCCCCCCCCNC(=O)c1ccccc1 | 24 |
| O=C(O)CCCCCCCCCCCNC(=O)c1ccccc1F | 33 |
| Cc1ccccc1C(=O)NCCCCCCCCCC(=O)O | 34 |
| O=C(O)CCCCCNC(=O)c1ccccc1F | 28 |
| O=C(O)CCCNC(=O)c1ccccc1F | 22 |
| Cc1ccccc1C(=O)NCCCCCC(=O)O | 26 |
| COc1ccccc1C(=O)NCCCCCCCCCC(=O)O | 50 |
| COc1ccccc1C(=O)NCCCCCCCCCCCC(=O)O | 54 |
| Cc1ccccc1C(=O)NCCCCCCCCCCCC(=O)O | 30 |
| O=C(O)CCCCCNC(=O)c1ccccc1 | 33 |
| O=C(O)CCCNC(=O)c1ccccc1 | 22 |
| O=C(O)CCCCCCCCCNC(=O)c1ccccc1 | 31 |
| O=C(O)CCCCCCCNC(=O)c1ccccc1 | 21 |
| COc1ccccc1C(=O)NCCCCCCCC(=O)O | 27 |
| Cc1ccccc1C(=O)NCCCCCCCC(=O)O | 23 |
| O=C(O)CCCCCCCNC(=O)c1ccccc1F | 25 |
| O=C(O)CCCNC(=O)c1ccccc1O | 31 |
| O=C(O)CCCCCCCCCCCNC(=O)c1ccccc1O | 86 |
| O=C(O)CCCCCCCCCNC(=O)c1ccccc1O | 153 |
| O=C(O)CCCCCNC(=O)c1ccccc1O | 24 |
| COc1ccccc1C(=O)NCCCCCC(=O)O | 31 |
| Cc1ccccc1C(=O)NCCCC(=O)O | 24 |
| COc1ccccc1C(=O)NCCCC(=O)O | 26 |
| O=C(O)CCCCCCCNC(=O)c1ccccc1O [SALCAPROZIC ACID] | 125 |
